Values joined by “and” are separate entries in the source; they are usually repeats but may differ in a detail not shown here. Equal entries are not always repeated.

Data set [1] in a line: (§1) Half life was measured at pH 7. It is filed as ADME. Put shortly:
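Stability in pH 7 buffer, followed by HPLC; reported as half-life. The method is taken from an earlier paper.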

The test system of data set [2] is HEp-2. The data set can be described thus: Inhibition of colony formation of H.Ep-2 cells. The format is functional, cell-based. Particulars: Homo sapiens, read-out: I50. The essentials:
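H.Ep.-2 cells exposed to drug over a 12-day period. Colony formation was scored against untreated controls, and I50 was taken as the concentration giving 50% inhibition.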

The subject of data set [3] is L1210. The data set can be described thus: Inhibition of proliferation of L1210 cells. It is filed as functional, cell-based. Particulars: Mus musculus, read-out: I50. Put shortly:
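L1210 cells in suspension culture with drug for 48 h. I50 was the concentration giving 50% inhibition of proliferation relative to controls.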

The test system of data set [4] is Mus musculus. The data set can be described thus: Percent increase in life span of p388 leukemia induced mice was determined at a dose of 200 mg/kg upon ip administration on days 1-5. It is filed as functional. Particulars: route intraperitoneal. The essentials:
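Mice implanted with 10⁶ P388 leukemia cells were dosed intraperitoneally once daily on days 1-5 after implant. Activity is expressed as % increase in life span, and 30-day survivors were recorded.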

A short description of data set [5]: as §1. It is filed as ADME. Put shortly: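 Stability in pH 7 buffer, with decomposition followed by HPLC and the half-life taken from it.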
This is another data set of the same source.

Data set [6] concerns L1210. The data set can be described thus: Number of cells present measured with the Coulter counter at 100 uM conc. The format is functional, Mus musculus. Put shortly:
(§2)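 L1210 suspension cultures with agent for 30 min or 18 h, then a further 4 h with radiolabelled precursor. Cells were counted by Coulter counter and expressed as R, the count relative to the initial cell number (R = 1.0). R < 1.0 means a fall below the starting number; R > 1.0 means proliferation.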

For data set [7], the system named is L1210. The data set can be described thus: Number of cells present measured with the Coulter counter at 25 uM conc. It is filed as functional, Mus musculus. Put shortly: as §2
In data set [8] the test system is L1210. The data set can be described thus: Number of cells present measured with the Coulter counter at 50 uM conc. The format is functional, Mus musculus. The essentials:
as §2

The test system of data set [9] is L1210. The data set can be described thus: Size distribution of cells at 100 uM conc. It is filed as functional, Mus musculus. The essentials: (§3)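 L1210 suspension cultures with agent for 30 min or 18 h, then a 4-h labelling period. Size distribution was measured on a Model ZH Coulter Counter. The value is the instrument setting at the peak of cell size; higher settings mean larger cells.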

Data set [10] deals with L1210. Briefly: Size distribution of cells at 25 uM conc. The format is functional, Mus musculus. Put shortly:
as §3

The test system of data set [11] is L1210. Briefly: Size distribution of cells at 50 uM conc. The format is functional, Mus musculus. Put shortly: as §3
Data set [12] concerns L1210. Briefly: percent synthesis of DNA in L1210 cells when incubated with the compound for 30 min using […] as radioligand at 50 uM conc. It is filed as functional, Mus musculus. Put shortly:
(§4)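 DNA synthesis in L1210 suspension cultures preincubated with agent for 30 min or 18 h. [3H]dThd was then added to the medium, and incorporation into DNA was sampled at 1-h intervals over 4 h. Values are for the 4-h labelling period, as % of untreated control.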

The subject of data set [13] is L1210. Briefly: percent synthesis of DNA in L1210 cells when incubated with the compound for 18 h using […] as radioligand at 25 uM conc. It is filed as functional, Mus musculus. The essentials:
as §4

For data set [14], the system named is L1210. The data set can be described thus: percent synthesis of DNA in L1210 cells when incubated with the compound for 18 h using […] as radioligand at 50 uM conc. The format is functional, Mus musculus. Put shortly: as §4
Data set [15] deals with L1210. Briefly: percent synthesis of DNA in L1210 cells when incubated with the compound for 30 min using […] as radioligand at 100 uM conc. The format is functional, Mus musculus. The essentials: as §4
Data set [16] relates to L1210. The data set can be described thus: percent synthesis of protein in L1210 cells when incubated with the compound for 18 h uusing [3H]L-Leu as radioligand at 50 uM conc. The format is functional, Mus musculus. Put shortly:
(§5)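 Protein synthesis in L1210 suspension cultures preincubated with agent for 30 min or 18 h. [4,5-3H]-L-leucine was then added, and incorporation into protein was sampled hourly over 4 h. Values are 4-h incorporation as % of untreated control.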

Data set [17] deals with L1210. Briefly: percent synthesis of protein in L1210 cells when incubated with the compound for 30 min using [3H]L-Leu as radioligand at 50 uM conc. The format is functional, Mus musculus. Put shortly: as §5
For data set [18], the system named is L1210. Briefly: percent synthesis of RNA in L1210 cells when incubated with compound for 18 hr using […] as radioligand at 25 uM conc. The format is functional, Mus musculus. The essentials: (§6)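 RNA synthesis in L1210 suspension cultures preincubated with agent for 30 min or 18 h. [5-3H]Urd was then added, and incorporation into RNA was sampled hourly over 4 h. Values are 4-h incorporation as % of untreated control.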

The test system of data set [19] is L1210. The data set can be described thus: percent synthesis of RNA in L1210 cells when incubated with compound for 18 hr using […] as radioligand at 50 uM conc. It is filed as functional, Mus musculus. Put shortly: as §6
Data set [20] relates to L1210. The data set can be described thus: percent synthesis of RNA in L1210 cells when incubated with compound for 30 min using […] as radioligand at 100 uM conc. It is filed as functional, Mus musculus. The essentials: as §6
In data set [21] the test system is L1210. Briefly: percent synthesis of RNA in L1210 cells when incubated with compound for 30 min using [3H]dThd as radioligand at 50 uM conc. Conditions: in the assay text read “[5-3H]Urd” for “[3H]dThd”. It is filed as functional, Mus musculus. The essentials:
as §6

For the compound `CCN(N=O)C(=O)NCC1OC(n2cc(C)c(=O)[nH]c2=O)CC1O` (stereo unspecified), in [1], the half-life is 1140 min. Moreover, the IC50 in data set [2] and in [3] was over 87 µM throughout. The compound also returned an ILS at 200 mg/kg in [4] of 0%.
Turning to `Cc1cn(C2CC(O)C(C(=O)Nc3ccc(NC(=O)N(C)N=O)cc3)O2)c(=O)[nH]c1=O` (stereo unspecified), the half-life in [1] is 24 min. For the same compound, the IC50 in data set [2] is 46 µM; in [3], over 90 µM. In data set [4], the ILS at 200 mg/kg came out at 79%.
As to `O=NN(CCCl)C(=O)N[C@H]1C(O)O[C@H](CO)[C@@H](O)[C@@H]1O` (stereo partly specified) [CHLOROZOTOCIN], in [5], the T1/2 stood at 52.5 min.
For `O=NN(CCCl)C(=O)NC1CCCCC1` [LOMUSTINE], the Cell no is 1 and 0.42 in data set [6]; 1.02 and 0.48 in [7]; 1 and 0.53 in data set [8]. Also, the Cell size in [9] was 65 and 85; in data set [10], 67.5 and 90; in [11] it was 62.5 and 90. Besides, the Control in [12] was 75%; in data set [13], 88% and 139%; in data set [14], 143%; in data set [15], 46% and 131%; in data set [16], 584%; in data set [17], 79%. The Control in [18] is 106% and 282%; in data set [19], 393%; in [20], 101% and 246%; in data set [21], 121%.
Turning to `CN(N=O)C(N)=O` [N-METHYL-N-NITROSUREA], the T1/2 in data set [5] came out at 52.5 min.
